FXIIa inh 1536 – inhibitors of human coagulation factor XIIa | AID 800 | P00748 | purified FXIIa, Boc-QGR-AMC fluorogenic substrate, 2 h | 220,000 compounds, 0.3% hits | inhibition, % at 5 µM; in the data active = inhibition above about 40%;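 note: 0% = enzyme with no compound and 100% = blank without enzyme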
Thrombin inh – blocks human thrombin protease activity; alpha-thrombin, Boc-VPR-AMC fluorogenic substrate cleavage; inhibition, % at 5 µM; 220,000 compounds, 0.26% hits; P00734; AID 1046;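 active = inhibition at or above 40%; inactive = inhibition below 40%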;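 note: 0% = enzyme with no compound and 100% = wells without enzyme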
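Material: Human alpha-thrombin protein | Buffer or medium: pH 7.5 Tris-saline with Tween 20 | Reagent: Boc-VPR-AMC substrate, 15 µM final | Schedule: Reaction at ambient temperature | Detection: AMC fluorescence at 355 nm excitation and 460 nm emission | Evaluation: Percent inhibition scaled between no-compound controls and no-enzyme blanks | Controls: no-compound enzyme wells and no-enzyme blanks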
FXIa inh – inhibitors of human coagulation factor XIa; purified FXIa, Boc-Glu-Ala-Arg-AMC fluorogenic substrate; inhibition, % at 5 µM; 220,000 compounds, 0.14% hits; AID 798;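 active = inhibition of at least 40%; inactive = inhibition below 40%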;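 note: fluorescence of freed AMC excited at 355 nm; 0% = enzyme without compound and 100% = no enzyme blank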
hK5 inh – kallikrein 5 (human) inhibition. Q9Y337. recombinant hK5, fluorogenic AMC substrate cleavage. inhibition, % at 5 µM. 210,000 compounds, 0.59% hits;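 active = inhibition of 40% or more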;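 note: 0% = enzyme controls without compound and 100% = no-enzyme blanks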
* marks the source's active call; other numbers are inactive results; . = no result given. This is a sample that favours compounds with a hit; in the whole collection about 1% have one here.

SMILES	FXIIa inh 1536	Thrombin inh	FXIa inh	hK5 inh
CCOC(=O)c1c([N+](=O)[O-])c(C)[nH]c(=O)c1C#N	4	-4	1	19
Cc1cc(C)c(NC(=S)NC(=O)c2ccc(-c3ccccc3)cc2)c(C)c1	34	9	14	57*
O=C(CN(Cc1cccs1)C(=O)CCC(=O)Nc1nccs1)NCc1ccccc1	107*	17	8	105*
Cc1ccc(Oc2ccccc2/C=C2\SC(=O)N(C)C2=O)cc1	23	21	16	51*
Cn1c(N)c(C(=O)COC(=O)CSc2ccccc2)c(=O)n(C)c1=O	12	-4	6	-11
CCOC(=O)c1oc2ccccc2c1NC(=O)CN1CCOCC1	8	2	2	-5
CCOc1ccccc1NC(=O)C(=O)N/N=C/c1cc(Br)ccc1O	-2	-2	-5	-10
Cc1ccc(/C=[N+](\[O-])c2ccc(N(C)C)cc2)c2nsnc12	11	3	0	22
Cc1ccccc1N1C(=S)NC2c3ccccc3OC1(C)C2C(=O)N(C)C (stereo not given)	-1	2	-1	-16
O=c1cc(CN2CCN(c3ccc(F)cc3)CC2)c2cc3c(cc2o1)CCCC3	27	17	18	40*
C=C(C)CSc1nnc(-c2ccc(OC)cc2)n1N	16	15	3	45*
COc1cc(/C=C/C(=O)OCc2c(C)noc2C)ccc1OC(F)F	35	13	39	54*
O=C(Nc1ccccn1)c1cc(-c2cccc(Cl)c2)nc2ccccc12	16	0	3	11
CN(C)/C=C1/C=C(C=O)OC1=O	7	-3	5	0
CC(OC(=O)CCC(=O)c1cccs1)C(=O)Nc1ccccc1[N+](=O)[O-] (stereo not given)	0	38	-5	-15
O=C(N/N=C/c1cccs1)c1cc(-c2cccc3ccccc23)n[nH]1	5	-5	-6	-3
CC(C)=C(NC(=O)c1ccccc1)C(=O)NCc1ccccc1	2	2	17	-15
CCCc1cc(C(=O)Nc2cccnc2)no1	7	-5	4	-17
COc1ccc(OC)c(S(=O)(=O)N2CCCC(C)C2)c1 (stereo not given)	33	-4	49*	-4
O=C(COC(=O)C1CC(=O)N(Cc2ccco2)C1)c1ccc(OC(=O)c2ccco2)cc1 (stereo not given)	41*	24	25	31
O=C(NCCc1ccc2c(c1)OCCO2)c1ccc([N+](=O)[O-])cc1Cl	10	4	11	40*
Cc1cccc(-n2c(CCCN3C(=O)c4ccccc4C3=O)nc3ccccc3c2=O)n1	-8	30	0	152*
Clc1ccc(-c2ccc(SCc3ccccn3)nn2)cc1	22	16	12	43*
CCOc1ccc2[nH]c(=O)c(C(c3nnnn3C3CCCCC3)N3CCN(C)CC3)cc2c1 (stereo not given)	48*	2	36	-32
COCCCn1c(=O)/c(=C\c2ccccc2OC(C)C)s/c1=C(/C#N)C(=O)Nc1ccc(C(=O)O)cc1	49*	8	28	38
SMILES	FXIIa inh 1536	Thrombin inh	FXIa inh	hK5 inh
Cc1cccc2[nH]c3c(N4CC=C(c5ccc(F)cc5)CC4)ncnc3c12	1	-3	6	4
CCC(C)(C)NC(=O)/C=C/c1ccc(OC)c(S(=O)(=O)N2CCOCC2)c1	24	18	12	43*
Cc1ccc(-n2c(C)cc(/C=N/NC(=O)CN(c3ccc(C)cc3C)S(C)(=O)=O)c2C)cc1	30	27	22	42*
Cn1c(NCCc2ccccc2)cc(=O)n(C)c1=O	77*	-2	-2	3
COCCSc1nnc(NC(=O)C2CC(=O)N(c3ccc(OC)cc3)C2)s1 (stereo not given)	13	-2	-2	2
Nc1ccccc1Nc1ccncc1[N+](=O)[O-]	-11	-8	-3	-2
Cc1ccc(N(CC(=O)NCCSc2nc3ccccc3s2)S(=O)(=O)c2ccccc2)c(C)c1	7	-2	9	-5

Screens (PubChem)
